SUMO1-SIM PPI = SUMO1-SIM interaction modulation; P63165; SUMO1 binding to a labelled peptide, TR-FRET, 1 h; inhibition, % at 20 µM; 360,000 tested, 0.33% active; AID 602429; in the data active = inhibition above about 37%
Scp1 inh = Scp-1 (human) phosphatase inhibition | Q9GZU7 | Recombinant Scp1, phosphopeptide, malachite green phosphate absorbance | inhibition, % at 20 µM | 340,000 tested, 0.88% active;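 active = inhibition above about 50% at 20 µM, limit read from the data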;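 also: plate controls were DMSO wells with enzyme for no effect and wells lacking enzyme for full effect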
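Incubation: 45 min enzyme reaction at room temperature / System: truncated SCP-1 phosphatase (76-261aa) / Reagent: Phospho 17-mer peptide substrate / Buffer or medium: Acidic Tris acetate buffer with magnesium and detergent / Signal: absorbance at 630 nm / Doses: one concentration, 20 µM, with 1.0% DMSO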
STEP inh = blocks human striatal-enriched tyrosine phosphatase; inhibition, % at 20 µM; recombinant STEP, OMFP fluorogenic substrate, fluorescence; AID 588621; 360,000 tested, 0.25% active; P54829;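 active = inhibition at 20 µM, scaled per plate between control wells, above about 37%, limit read from the data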;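 also: 0% = DMSO with enzyme and substrate and 100% = substrate only without enzyme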
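Measure: Control-normalized % inhibition with plate pattern correction | Test system: STEP phosphatase, cell-free reaction | Medium: pH 6.0 Bis-Tris with DTT and Tween 20 | Technique: Fluorescence, 480/540 nm | Times: Reaction 20 min, ambient temperature | Doses: Single compound dose of 20 µM, 1% DMSO final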
DNMT1 block = inhibitors of human DNMT1; P26358; DNMT1 molecular beacon, Hinp1I cleavage, fluorescence; inhibition (reported as % activation of signal), % at 10 µM; 360,000 tested, 0.83% active; in the data active = inhibition above about 50%
Target sequence (P26358 504-1616 limits assumed): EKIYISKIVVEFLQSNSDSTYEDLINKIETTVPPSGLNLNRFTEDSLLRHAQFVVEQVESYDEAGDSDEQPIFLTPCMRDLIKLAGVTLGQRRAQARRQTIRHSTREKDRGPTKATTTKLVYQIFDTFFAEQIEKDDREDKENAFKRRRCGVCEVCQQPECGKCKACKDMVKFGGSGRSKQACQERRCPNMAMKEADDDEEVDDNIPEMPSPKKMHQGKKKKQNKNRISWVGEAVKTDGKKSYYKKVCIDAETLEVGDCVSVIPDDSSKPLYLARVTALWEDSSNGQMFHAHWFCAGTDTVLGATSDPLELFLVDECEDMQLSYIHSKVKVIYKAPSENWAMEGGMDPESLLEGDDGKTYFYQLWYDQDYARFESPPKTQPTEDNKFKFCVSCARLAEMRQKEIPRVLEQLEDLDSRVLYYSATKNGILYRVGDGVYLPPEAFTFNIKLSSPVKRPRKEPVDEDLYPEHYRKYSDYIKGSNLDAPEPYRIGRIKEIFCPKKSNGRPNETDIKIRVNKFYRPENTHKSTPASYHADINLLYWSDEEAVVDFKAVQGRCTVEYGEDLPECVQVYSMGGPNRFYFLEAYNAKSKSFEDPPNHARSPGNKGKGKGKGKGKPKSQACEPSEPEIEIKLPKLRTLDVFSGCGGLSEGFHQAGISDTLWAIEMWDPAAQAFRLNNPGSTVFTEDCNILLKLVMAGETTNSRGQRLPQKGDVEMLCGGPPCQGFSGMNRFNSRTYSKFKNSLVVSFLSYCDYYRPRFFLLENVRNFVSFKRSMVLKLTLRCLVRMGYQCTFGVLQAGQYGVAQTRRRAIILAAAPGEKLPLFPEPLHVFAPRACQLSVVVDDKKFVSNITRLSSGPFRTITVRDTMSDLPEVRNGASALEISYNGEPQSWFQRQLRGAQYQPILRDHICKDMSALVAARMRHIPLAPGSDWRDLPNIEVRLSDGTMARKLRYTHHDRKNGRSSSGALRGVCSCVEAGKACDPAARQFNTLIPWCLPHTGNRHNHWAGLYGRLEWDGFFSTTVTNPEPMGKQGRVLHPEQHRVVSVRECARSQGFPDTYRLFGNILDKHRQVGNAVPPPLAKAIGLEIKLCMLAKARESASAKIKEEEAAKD
LMPTP inh = LMPTP (human) inhibition; P24666; recombinant LMPTP-A, OMFP fluorogenic substrate, fluorescence intensity; inhibition, % at 20 µM; 360,000 tested, 0.22% active; AID 651560;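 active = compounds that cut the enzyme signal by at least half of the control window in the single-dose screen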;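 also: plate controls were DMSO wells with enzyme plus substrate for no effect and substrate without enzyme for full effect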
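Buffer or medium: Bis-Tris pH 6.0, DTT, detergent; Assay system: LMPTP-A enzyme; Quantity: 0.625 nM enzyme; Detection: endpoint fluorescence intensity; Times: 50 min dark incubation at room temperature; Controls: substrate-only low control, DMSO enzyme-plus-substrate high control; Doses: single 20 µM dose; Read-out: percent inhibition versus substrate-only and uninhibited controls; Reagent: 400 µM OMFP.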
Scp1 confirm = confirmation of human Scp-1 phosphatase inhibitors. shares compounds with Scp1 inh. recombinant SCP-1 catalytic domain, phosphate release, malachite green absorbance. inhibition, % at 20 µM. 2,500 tested, 61% active. AID 540281;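 active = inhibition of at least 30% at 20 µM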;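 also: plate controls were DMSO with enzyme for no effect and buffer wells lacking enzyme for full effect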
MG interference = colorimetric interference in Scp-1 counter-screen. shares compounds with Scp1 inh. Colorimetric interference counterscreen, malachite green absorbance 630 nm. apparent inhibition (interference), % at 20 µM. 2,500 tested, under 10 active. AID 540313;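 active = inhibition of at least 30% at 20 µM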;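 also: compounds added after enzyme reaction finished so only phosphate colour detection is probed; plate controls were DMSO wells with completed Scp-1 reaction for no effect and substrate wells lacking enzyme for full effect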
Scp-1 Tm shift = binds human Scp-1, shifting its melting temperature; shares compounds with Scp1 inh; AID 540329; 1,500 tested, 25% active; Recombinant SCP1, Sypro Orange thermal shift Tm; thermal shift relative to vanadate control, % at 40 µM;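 active = substances whose mean melting-temperature shift, as a percentage of the reference inhibitor's shift, reaches about 5.3%, limit read from the data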;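 also: 0% = Tm of DMSO wells and 100% = Tm with sodium orthovanadate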
DNMT1 interf DR = counter-screen for DNMT1 inhibitors: spectral interference, dose response | shares compounds with DNMT1 block | IC50, µM | molecular beacon fluorescence | 200 tested, under 10 active
DNMT1 inh conf = confirmation of human DNMT1 inhibitors; shares compounds with DNMT1 block; DNMT1 molecular beacon HinP1I cleavage, fluorescence; inhibition, % at 10 µM; 2,300 tested, 8% active; AID 602385;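 active = average inhibition of at least 30% in the single-concentration confirmation test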
Beacon interf = shows spectral interference in the DNMT1 beacon assay; 2,300 tested, 1% active; activation (fluorescence interference), % at 10 µM; shares compounds with DNMT1 block; AID 602387; DNMT1 molecular beacon spectral interference counterscreen, fluorescence 485/520;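 active = activation of at least 30% at 10 µM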;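 also: DNMT1 catalytic domain with a HinP1I cleavage step and a FAM/dabcyl DNA beacon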
STEP conf = confirmation of human STEP phosphatase inhibitors; shares compounds with STEP inh; recombinant STEP, OMFP fluorogenic substrate, fluorescence; inhibition, % at 20 µM; 520 tested, 32% active; AID 623866;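 also: 0% = enzyme with substrate plus DMSO and 100% = substrate without enzyme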
An asterisk follows results filed as active; · = no result given. Only some compounds are listed: those with a hit (about 1.7% of all), similar ones and a draw of the others. Unless noted, no rule for the calls is given here.

SMILES	SUMO1-SIM PPI	Scp1 inh	STEP inh	DNMT1 block	LMPTP inh	DNMT1 inh conf	Beacon interf	others
COc1ccc(C(=O)OC2CC[C@@]3(C)C4CCC5[C@]6(O)CC(O)[C@@]7(O)C(CN8CC(C)CCC8[C@@]7(C)O)[C@]6(O)C[C@@]53O[C@]24O)cc1OC (some centres undefined)	-5	-7	0	0	0	·	·
CCN(CC)P(=O)(NC(=O)C(Cl)(Cl)Cl)N(CC)CC.[Cl-].[Cl-].[Cl-].[Nd+3]	107*	101*	87*	27	44	·	·	Scp1 confirm=70*;MG interference=-17;Scp-1 Tm shift=-8;STEP conf=25*
CC(Cc1ccccc1)N1Cc2ccccc2C1 (centres undefined)	8	-1	3	3	-3	·	·
O=c1[nH]c(=O)n(CCc2ccc(F)cc2)c(O)c1C=NCc1ccc2c(c1)OCO2	0	-6	14	78*	50*	1	3
O=Cc1c(C(=O)O)n(Cc2ccc(Cl)cc2)c2ccccc12	10	-3	-6	95*	0	15	1
Cc1ccc(N2C(=O)NC(=O)/C(=C/c3ccoc3)C2=O)cc1	102*	84*	95*	93*	56*	64*	-5	DNMT1 interf DR=>99
Cc1cc(/C=C2/C(=O)NC(=O)N(C)C2=O)c(C)n1-c1ccccc1	-10	-7	-3	2	2	·	·
CCCCCCn1c(=O)c(C(=O)Nc2ncccc2O)c(O)c2ccccc21	15	0	7	70*	20	1	4
O=C(Cc1cccs1)N1Cc2ccccc2-n2nncc2C1	3	·	4	37	20	·	·
CCC(C)N1C(=O)/C(=C/c2ccc3c(c2)CCN3CCCCl)C(=O)NC1=S (centres undefined)	-1	-5	0	85*	2	12	-3
COC(=O)C1=C(c2cccc(OC)c2OC)C[C@@H]2CC[C@H]1N2C(=O)NCCCOC(C)C	-3	-6	-2	2	-1	·	·
COc1ccc(CN2Cc3cc(-c4cccc(F)c4)ccc3-n3nncc3C2)cc1	8	·	1	6	4	·	·
Cc1ccc2c(c1Cl)NC(C(=O)O)C1CC(Sc3ccccc3[N+](=O)[O-])C(Cl)C21 (centres undefined)	30	60*	5	71*	42	22	1	Scp1 confirm=65*;MG interference=-16;Scp-1 Tm shift=18*
O=C1c2ccccc2-c2cc3ccccc3cc21	-25	-8	0	3	1	·	·
O=C1NC(=O)C(=Cc2ccc(SC3CCCCC3)o2)C(=O)N1	9	53*	1	86*	5	10	0	Scp1 confirm=75*;MG interference=-9;Scp-1 Tm shift=-7
CSc1cccc(NP2(=O)OCC(C)([N+](=O)[O-])CO2)c1 (centres undefined)	0	2	2	-2	-1	·	·
Cc1cccc(N2C(=O)NC(=O)/C(=C\c3ccc4c(c3)CCCN4Cc3ccccc3)C2=O)c1	1	-9	-2	26	7	·	·
Cc1ccc(N2C(=O)NC(=O)/C(=C/c3cnn(-c4ccc(C)cc4)c3)C2=O)cc1	5	-8	1	2	-1	·	·
Cc1cccc(N2C(=O)NC(=O)/C(=C\c3cc(C)n(-c4sc5c(c4C#N)CCCC5)c3C)C2=O)c1C	54*	-7	3	71*	3	15	-3
C[C@H]1[C@H](OC(=O)CCC(=O)NCc2ccc(C(=O)O)cc2)O[C@@H]2O[C@@]3(C)CC[C@H]4[C@H](C)CC[C@@H]1C24OO3	8	4	-1	0	0	·	·
COc1ccc(CCn2c(O)c(C=NCc3ccc4c(c3)OCO4)c(=O)[nH]c2=O)cc1OC	0	-9	0	-1	1	·	·
O=C1NC(=O)N(Cc2ccco2)C(=O)/C1=C/c1cccn1CCOc1ccccc1Cl	20	6	0	69*	3	22	0
C[C@@H]1CN([C@H](C)CO)C(=O)CCCn2nncc2CO[C@H]1CN(C)C(=O)Oc1ccccc1	2	·	-1	-2	-1	·	·
Cc1cc(/C=C2\C(=O)NC(=O)N(c3ccccc3F)C2=O)c(C)n1-c1cc(C(=O)O)cc(C(=O)O)c1	13	55*	42*	87*	1	27	1	Scp1 confirm=32*;MG interference=-15;Scp-1 Tm shift=9.9*;DNMT1 interf DR=>99
O=C1C=C(N2CC2)c2ccccc2C1=O	65*	·	7	121*	17	88*	-10	DNMT1 interf DR=>99
SMILES	SUMO1-SIM PPI	Scp1 inh	STEP inh	DNMT1 block	LMPTP inh	DNMT1 inh conf	Beacon interf	others
O=C1NCN(c2ccccc2)C12CCN(C(c1ccnc3ccccc13)c1nnnn1Cc1ccccc1)CC2 (centres undefined)	4	·	3	-15	2	·	·
COC(=O)C1=C(c2ccc(OC)c(OC)c2)C[C@@H]2CC[C@H]1N2C(=O)N1CCCC1	2	-5	-1	1	0	·	·
COc1ccc(CN2C(=O)NC(=O)/C(=C/c3ccoc3)C2=O)cc1	32	72*	68*	101*	24	11	-1	Scp1 confirm=71*;MG interference=-13;Scp-1 Tm shift=1
CC(C)CC(NC(=O)CCCNC(=O)CCC(=O)OC1O[C@H]2OC3(C)CC[C@H]4[C@H](C)CCC(C1C)C24OO3)C(=O)O (some centres undefined)	-1	95*	-4	4	-1	·	·	Scp1 confirm=-12;MG interference=-13
O=C1CN(O)C(c2ccccc2)=c2cc(Br)ccc2=N1	1	-5	-2	4	0	·	·
CC[N+](C)(CC)CCCCOc1ccc2c(c1)C(=O)c1cc(OCCCC[N+](C)(CC)CC)ccc1-2	-48	103*	2	54*	3	39*	-7	Scp1 confirm=62*;MG interference=-2;Scp-1 Tm shift=1;DNMT1 interf DR=>99
O=C1c2ccccc2-c2cccc3cccc1c23	-15	49	6	54*	11	35*	2	DNMT1 interf DR=>99
